Experimental data: ChEMBL document CHEMBL1142876, “Non-carboxylic analogues of arylpropionic acids: synthesis, anti-inflammatory activity and ulcerogenic potential” (Eur J Med Chem, 2007)

Experiments:
Rattus norvegicus [1] = assay: Antiinflammatory activity against carrageenan-induced paw edema in Albino rat at 30 mg/kg body weight, sc; format: functional; details: route subcutaneous
Outline: (§1)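 Rats from National Research Centre, acclimatised one week, 12 h light/dark, food and water ad libitum; groups of six. Right hind paw sub-plantar injection of 0.05 mL 1% carrageenan in saline. Drugs dissolved in DMSO, given subcutaneously; vehicle controls got DMSO. Paw volume measured before and 0.5, 1.5, 2, 3, 6, 8 h post-carrageenan; edema AUC by trapezoidal method, mean ± S.E.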

Rattus norvegicus [2] = assay: Toxicity assessed as ulcerogenic effect in Albino rat at 30 mg/kg, po twice a day after 3 days; format: organism-based; parameters: dose 30 mg/kg, route oral; details: in vivo, 72 h
Outline: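 Male albino rats, 150–200 g, fasted 12 h (water ad libitum), six per group. Oral dosing in two equal doses of 30 mg/kg at 0 and 12 h for three successive days; controls received 1% gum acacia orally. Killed with diethyl ether 6 h after final dose; stomach opened along greater curvature, saline-washed, examined under 3× lens for hyperemia, haemorrhage or ulcer. % ulceration = ulcer-bearing animals/group total ×100.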

Rattus norvegicus [3] = assay: Antiinflammatory activity against carrageenan-induced paw edema in Albino rat at 200 mg/kg body weight, sc; format: functional; details: route subcutaneous; outline: as §1

SMILES | Activity (Rattus norvegicus [1]) [%] | Activity (Rattus norvegicus [2]) [%] | Activity (Rattus norvegicus [3]) [%]
COc1ccc2cc(C(C)c3nnc(Nc4ccc(Br)cc4)[nH]3)ccc2c1 (centres undefined) | 69.67 |  | 
CC(C)Cc1ccc(C(C)c2nnc(Nc3cccc(Cl)c3)[nH]2)cc1 (centres undefined) | 70.86 |  | 
CC(c1ccc(-c2ccccc2)c(F)c1)c1nnc(Nc2cccc(Cl)c2)[nH]1 (centres undefined) | 69.65 | 0 | 
CC(C)Cc1ccc(C(C)C(=O)O)cc1 (centres undefined) [IBUPROFEN] | 86.07 |  | 
CC(C)Cc1ccc(C(C)c2nnc(Nc3ccc(Br)cc3)[nH]2)cc1 (centres undefined) | 69.52 | 33.3 | 
CC(c1ccc(-c2ccccc2)c(F)c1)c1nnc(Nc2ccc(Br)cc2)[nH]1 (centres undefined) | 68.36 | 0 | 
COc1ccc2cc(C(C)c3nnc(Nc4cccc(Cl)c4)[nH]3)ccc2c1 (centres undefined) | 66.8 | 0 | 
C[C@]12CCC(=O)C=C1CC[C@@H]1[C@@H]2[C@@H](O)C[C@@]2(C)[C@H]1CC[C@]2(O)C(=O)CO [HYDROCORTISONE] |  |  | 73.39
COc1ccc2c(c1)c(CC(=O)O)c(C)n2C(=O)c1ccc(Cl)cc1 [INDOMETHACIN] |  | 100 | 
CC(C)Cc1ccc(C(C)c2nnc3sc(S)nn23)cc1 (centres undefined) | 72.1 |  | 
